These results are taken from ChEMBL document CHEMBL4196161, “Lead Optimization of 5-Aryl Benzimidazolone- and Oxindole-Based AMPA Receptor Modulators Selective for TARP γ-8” (ACS Med Chem Lett, 2018).

Molecules are shown by their SMILES. Values after ≈ are worked out from the molar mass of the structure shown. A value given as a limit tells only on which side of the number the result lay.

Data set [1] deals with Rattus norvegicus. Nature of the data set: Toxicity in po dosed Sprague-Dawley rat assessed as effect on central nervous system functions measured after 14 days. It is filed as organism-based. Conditions: in vivo, 336 h. The method, boiled down: (§1)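 Repeat-dose toleration study in rats over 14 days at 20 and 60 mg/kg/day; CNS observations recorded and liver assessed by histological analysis.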

A short description of data set [2]: Half life in Sprague-Dawley rat at 1 mg/kg, iv administered as single dose by LC-MS/MS analysis. The note with it: in vivo. It is filed as ADME, organism-based. Put shortly: (§2)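 Single 1 mg/kg i.v. dose as a solution to Sprague–Dawley rats (n = 3/group); vehicle 20% HP-β-CD in one study series, 1:1 PEG400/H2O in the other; plasma PK parameters derived.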
A short description of data set [3]: Protein binding in human plasma assessed as unbound fraction at 1 uM measured after 6 hrs by equilibrium dialysis method. It counts as ADME, cell-free. Put shortly:
(§3)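 Human or rat plasma protein binding at 1 μM compound, expressed as fraction unbound (fub).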
Background: In equilibrium dialysis free small molecules cross a membrane that holds back macromolecules.

Data set [4] is described as follows: Ratio of unbound brain to plasma concentration in Sprague-Dawley rat at 1 mg/kg, iv or 5 mg/kg, po administered as single dose by LC-MS/MS analysis. It is filed as ADME, organism-based. Conditions: brain and plasma, read-out: K(p,uu,brain).
Data set [5] can be described thus: Cmax in Sprague-Dawley rat at 5 mg/kg, po administered as single dose by LC-MS/MS analysis. It counts as ADME, organism-based. On the set-up: dose 5 mg/kg, route oral. Conditions: in vivo. The method, boiled down:
(§4)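 Sprague–Dawley rats (n = 3/group) given compound as a solution in 20% HP-β-CD, 1 mg/kg i.v. and 5 mg/kg p.o.; plasma pharmacokinetics derived from these arms.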

Data set [6] in a line: Apparent permeability across basolateral to apical side in MDCK-MDR1 cells at 5 uM measured after 60 mins by LC-MS/MS analysis. It counts as ADME, cell-based, Canis lupus familiaris. The note with it: dog. Put shortly: (§5)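 Bidirectional apparent permeability measured in Madin–Darby canine kidney cells transfected with the MDR1 (P-gp) gene; Papp reported in ×10–6 cm/s.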

The test system of data set [7] is Rattus norvegicus. The data set can be described thus: Ex vivo receptor occupancy at GluA/TARPgamma8 in po dosed Sprague-Dawley rat assessed as reduction in [3H]JNJ-56022486 receptor labeling in hippocampus measured within 10 mins by autoradiography. It is filed as functional.
The test system of data set [8] is Rattus norvegicus. Nature of the data set: Ex vivo receptor occupancy at GluA/TARPgamma8 in po dosed Sprague-Dawley rat assessed as brain concentration causing 50% reduction in [3H]JNJ-56022486 receptor labeling in hippocampus at Tmax by autoradiography. It counts as functional, organism-based. The method, boiled down: (§6)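 Oral dose–response in Sprague–Dawley rats, n = 3/dose (8 doses in one study; vehicle 0.5% HPMC or 20% HP-β-CD); hippocampal occupancy measured at Tmax by ex vivo autoradiography using [3H]-12; EC50 expressed against plasma (ng/mL) or brain (ng/g) exposure, ED50 against dose.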

The nature of data set [9]: Thermodynamic solubility of the compound in simulated gastric fluid at pH 1.6 incubated under stirred condition for 3 days. It is filed as physicochemical. The note with it: read-out: Therm_solubility. The method, boiled down: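 Thermodynamic solubility (μM) determined in simulated gastric fluid at pH 1.6 and in fasted state simulated intestinal fluid at pH 6.5.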

Data set [10] can be described thus: Oral bioavailability in Sprague-Dawley rat at 5 mg/kg administered as single dose by LC-MS/MS analysis. It is filed as ADME, organism-based. Conditions: in vivo. Put shortly: as §4
Data set [11] in a line: Thermodynamic solubility of the compound in fasted state simulated intestinal fluid at pH 6.5 incubated under stirred condition for 3 days. Conditions: read-out: Therm_solubility.
The test system of data set [12] is Rattus norvegicus. Nature of the data set: Hepatotoxicity in Sprague-Dawley rat assessed as necrosis at 20 to 60 mg/kg, po measured after 14 days by histological analysis. It counts as toxicity, organism-based. The note with it: in vivo, 336 h. Put shortly:
as §1

The nature of data set [13]: Volume of distribution at steady state in Sprague-Dawley rat at 1 mg/kg, iv or 5 mg/kg, po administered as single dose by LC-MS/MS analysis. It counts as ADME, organism-based. Conditions: in vivo, read-out: Vdss. The method, boiled down:
as §2

Data set [14] is described as follows: Clearance in Sprague-Dawley rat at 1 mg/kg, iv administered as single dose by LC-MS/MS analysis. It is filed as ADME, organism-based. Conditions: in vivo. Put shortly: as §2
Data set [15] is described as follows: Apparent permeability across apical to basolateral side in MDCK-MDR1 cells at 5 uM measured after 60 mins by LC-MS/MS analysis. It is filed as ADME, cell-based, Canis lupus familiaris. Conditions: dog. The method, boiled down:
as §5

Data set [16] relates to Rattus norvegicus. The data set can be described thus: Ex vivo receptor occupancy at GluA/TARPgamma8 Sprague-Dawley rat assessed as plasma concentration causing 50% reduction in [3H]JNJ-56022486 receptor labeling in hippocampus po measured after 10 mins by autoradiography.
The species entered for the next data set is Homo sapiens. Nature of the data set: Selectivity ratio of IC50 for recombinant human GluA1 flop isoform/TARPgamma2 expressed in HEK293F cells to IC50 for recombinant human GluA1 flop isoform/TARPgamma8 expressed in HEK293F cells. It is filed as cell-based. Put shortly: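 Calcium-flux (FLIPR) inhibition in HEK-293 cells, giving pIC50 for each receptor. For γ-8, cells expressed a human GluA1o–γ-8 fusion construct, with at least three assays run in triplicate and reported as mean ± SD. For γ-2, cells expressed human GluA1-flop cotransfected with γ-2. The ratio compares the γ-2 IC50 with the γ-8 IC50.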

The test system of data set [17] is Rattus norvegicus. Nature of the data set: Ex vivo receptor occupancy at GluA/TARPgamma8 in po dosed Sprague-Dawley rat assessed as plasma concentration causing 50% reduction in [3H]JNJ-56022486 receptor labeling in hippocampus at ED50 at Tmax by autoradiography. It counts as functional, organism-based. The method, boiled down:
as §6

Data set [18] in a line: Hepatic extraction ratio in rat liver microsomes at 1 uM measured after 60 mins in presence of NADPH by LC-MS/MS analysis. Conditions: read-out: ERH. It is filed as ADME, microsome. Put shortly:
(§7)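 Human or rat liver microsomal stability at 1 μM; results expressed as extraction ratio, i.e. predicted hepatic clearance divided by species-specific hepatic blood flow.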
A general note: Liver microsomes are a subcellular fraction often used to study metabolism.

The test system of data set [19] is Rattus norvegicus. The data set can be described thus: Ex vivo receptor occupancy at GluA/TARPgamma8 in Sprague-Dawley rat assessed as reduction in [3H]JNJ-56022486 receptor labeling in hippocampus at 3 mg/kg, po at Tmax by autoradiography relative to control. It counts as functional. The method, boiled down:
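Rats (Sprague–Dawley, n = 2/dose group) dosed orally with suspensions in 0.5% HPMC at 3 or 10 mg/kg; hippocampal GluA/γ-8 occupancy at Tmax by ex vivo autoradiography with [3H]12 radiotracer; brain (ng/g) and plasma (ng/mL) concentrations taken at Tmax.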

Data set [20] in a line: Volume of distribution at steady state in Sprague-Dawley rat at 1 mg/kg, iv administered as single dose by LC-MS/MS analysis. The note with it: in vivo, read-out: Vdss. It counts as ADME, organism-based. Put shortly: as §2
Data set [21] in a line: Fraction unbound in rat brain at 5 uM after 5 hrs by equilibrium dialysis method. It is filed as ADME, tissue-based. Put shortly:
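Rat brain tissue binding, reported as fraction unbound, at 5 μM compound.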

Another data set has as its target GRIA1/CACNG2 (Homo sapiens, UniProt P42261+Q9Y698). Nature of the data set: Modulation of recombinant human GluA1 flop isoform/TARPgamma2 expressed in HEK293F cells assessed as blockade of glutamate-induced calcium flux by calcium 5/6 dye based FLIPR assay. It is filed as cell-based. Put shortly:
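HEK-293 cells transiently expressing human GluA1o cotransfected with γ-2; FLIPR calcium-flux read-out; pIC50 reported; n = 1, run in triplicate.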
In general terms: A change in cytosolic calcium serves as a functional read-out for many receptors and channels.

The nature of data set [22]: Protein binding in rat plasma assessed as unbound fraction at 1 uM measured after 6 hrs by equilibrium dialysis method. It counts as ADME, cell-free. The method, boiled down:
as §3

Data set [23] has as its system Rattus norvegicus. The data set can be described thus: Ex vivo receptor occupancy at GluA/TARPgamma8 in po dosed Sprague-Dawley rat assessed as plasma concentration causing 50% reduction in [3H]JNJ-56022486 receptor labeling in hippocampus at Tmax by autoradiography. It counts as functional, organism-based. Put shortly:
as §6

Data set [24] has as its system Rattus norvegicus. The data set can be described thus: Ex vivo receptor occupancy at GluA/TARPgamma8 in po dosed Sprague-Dawley rat assessed as brain concentration causing 50% reduction in [3H]JNJ-56022486 receptor labeling in hippocampus at ED50 at Tmax by autoradiography. It counts as functional, organism-based. Put shortly: as §6
Data set [25] can be described thus: Hepatic extraction ratio in human liver microsomes at 1 uM measured after 60 mins in presence of NADPH by LC-MS/MS analysis. It counts as ADME, microsome. The note with it: read-out: ERH. The method, boiled down: as §7

Chain of GRIA1/CACNG2 (P42261 whole entry, canonical isoform): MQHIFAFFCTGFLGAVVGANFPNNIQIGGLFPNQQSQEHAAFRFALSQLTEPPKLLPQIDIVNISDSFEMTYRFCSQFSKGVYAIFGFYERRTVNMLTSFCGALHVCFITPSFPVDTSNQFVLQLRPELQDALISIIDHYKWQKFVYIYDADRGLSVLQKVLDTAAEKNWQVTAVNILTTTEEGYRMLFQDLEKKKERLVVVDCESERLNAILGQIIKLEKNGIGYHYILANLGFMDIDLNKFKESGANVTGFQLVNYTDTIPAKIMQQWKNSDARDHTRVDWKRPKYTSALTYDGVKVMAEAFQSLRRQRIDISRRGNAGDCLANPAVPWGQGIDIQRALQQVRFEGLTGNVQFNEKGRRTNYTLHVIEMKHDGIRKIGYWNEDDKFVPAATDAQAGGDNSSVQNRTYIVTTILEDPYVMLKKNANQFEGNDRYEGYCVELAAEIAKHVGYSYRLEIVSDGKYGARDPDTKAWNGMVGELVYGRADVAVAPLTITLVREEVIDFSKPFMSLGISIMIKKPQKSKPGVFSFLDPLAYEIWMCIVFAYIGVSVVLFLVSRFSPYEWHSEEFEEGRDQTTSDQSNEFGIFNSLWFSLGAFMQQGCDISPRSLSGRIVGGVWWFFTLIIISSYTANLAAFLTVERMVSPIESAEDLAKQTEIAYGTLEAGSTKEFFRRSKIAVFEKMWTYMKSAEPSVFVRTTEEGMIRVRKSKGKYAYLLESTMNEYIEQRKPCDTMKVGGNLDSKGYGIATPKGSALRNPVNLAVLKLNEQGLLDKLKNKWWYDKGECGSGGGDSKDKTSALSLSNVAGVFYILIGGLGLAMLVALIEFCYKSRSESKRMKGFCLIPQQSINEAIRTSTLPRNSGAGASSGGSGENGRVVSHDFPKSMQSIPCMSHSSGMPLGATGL
Chain of GRIA1/CACNG2 (Q9Y698 whole entry, canonical isoform): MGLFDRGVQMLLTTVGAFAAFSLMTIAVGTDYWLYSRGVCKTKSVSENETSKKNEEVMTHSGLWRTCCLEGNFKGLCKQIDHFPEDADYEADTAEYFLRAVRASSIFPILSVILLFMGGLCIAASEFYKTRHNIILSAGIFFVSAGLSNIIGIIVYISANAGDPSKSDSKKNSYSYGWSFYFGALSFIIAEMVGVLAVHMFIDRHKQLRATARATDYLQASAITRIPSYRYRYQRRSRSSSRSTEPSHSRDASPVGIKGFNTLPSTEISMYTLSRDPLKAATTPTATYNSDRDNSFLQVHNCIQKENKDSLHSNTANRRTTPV

Turning to `O=c1[nH]c2ccc(-c3c(Cl)cccc3OC(F)(F)F)cc2[nH]1`, the Activity entry in the data set on Rattus norvegicus [1] is “Non-Toxic”; in the data set with Rattus norvegicus [12] it was “Toxic”. Besides, the half-life – broadly, the time needed for the level to fall by half in the phase considered – in data set [2] is 5.8 h. Moreover, in data set [3], the fraction unbound (in general, the share of the substance not bound to proteins or other matrix) at 6 h, 1 µM stood at 0.3. In addition, in data set [4], the Kp uu worked out at 0.6. The peak level in data set [5] (Cmax) was 1030 ng/mL. In [6], the Papp B→A (as a rule, how fast a substance crosses the layer from the basolateral side) at 1 h, 5 µM was 24 ×10⁻⁶ cm/s. For the same compound, the ED50 (in general, the dose at which the effect has come halfway, by size or by number of responders) in the data set with Rattus norvegicus [7] worked out at 0.5 mg/kg. Also, the figures for the EC50 with Rattus norvegicus [8] and in the data set on Rattus norvegicus [16] were 545 ng/g and 145 ng/mL (≈ 0.441 µM), respectively. Further, the solubility thermodynamic at 72 h in data set [9] was < 4 µM; in data set [11] it was 74 µM (≈ 24.3 µg/mL). In data set [10], the bioavailability amounted to 133%. The Vd in data set [13] was found to be 3.3 L/kg. The clearance (as a rule, the volume of plasma or blood freed of the substance per unit of time) in [14] was 6.9 mL/min/kg. Also, in data set [15], the Papp A→B (as a rule, how fast a substance crosses the layer from the apical side) at 1 h, 5 µM came out at 22 ×10⁻⁶ cm/s.

On to `Cc1cc(-c2c(Cl)cccc2OC(F)(F)F)cc2c1NC(=O)C2`, for which, in data set [2], the half-life was 1.9 h. Also, the Ratio IC50 in the data set filed under Homo sapiens was > 1000. The results for the fraction unbound at 6 h, 1 µM in [3] and in data set [22] were 0.3 and 0.6, respectively. Besides, the EC50 in the data set on Rattus norvegicus [17] is 9 ng/mL (≈ 0.0263 µM); in the data set with Rattus norvegicus [8] it was 71 ng/g; with Rattus norvegicus [23], 9 ng/mL (≈ 0.0263 µM); in the data set with Rattus norvegicus [24], 71 ng/g. For the same compound, the results for the hepatic extraction ratio at 1 h, 1 µM in data set [18] and in data set [25] were 0.4 and 0.5, respectively. Also, the ED50 with Rattus norvegicus [7] came to 0.6 mg/kg. In addition, the Occ in the data set with Rattus norvegicus [19] turned out to be 82%. For the same compound, the Vd in data set [20] was 3.5 L/kg. In [21], the fraction unbound at 5 h, 5 µM was 0.4. The IC50 (in general, the point on the concentration scale where inhibition reaches its midpoint) at GRIA1/CACNG2 was 10 µM. Besides, the solubility thermodynamic at 72 h is < 4 µM in data set [9] and 55 µM (≈ 18.8 µg/mL) in data set [11]. Besides, the clearance in data set [14] was 28 mL/min/kg.
